In ChEMBL document CHEMBL4689842, “EUbOPEN Chemogenomics Library wave 1” (2021):

Test system: HEK-293T
Test: Multiplex assay against HEK293T;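 as to Population Tubulin-Different-Phenotype (%): share of the cells with healthy nuclei that show this phenotype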
Format: toxicity, cell-based
Settings: human
Summary of the method: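 Tubulin, mitochondrial-mass and membrane-permeability phenotypes are per cents of healthy-nucleus cells. Cells were gated by CellPathfinder machine learning into Hoechst high-intensity objects or normal cells, normal cells into healthy, pyknosed or fragmented nuclei, and pyknosed cells into mitotic or apoptotic. Before that, live cells stained at seeding with Hoechst33342, BioTracker Green Microtubule Cytoskeleton Dye, MitoTracker Red and Annexin V Alexa Fluor 680 were imaged on a CQ1 microscope at 37°C and 5% CO2 after compound addition.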

[1] = 12 h, 1 µM, compound concentration 1 uM, replicate 1
[2] = 12 h, 1 µM, compound concentration 1 uM, replicate 2
[3] = 12 h, 10 µM, compound concentration 10 uM, replicate 1
[4] = 12 h, 10 µM, compound concentration 10 uM, replicate 2
[5] = 24 h, 1 µM, compound concentration 1 uM, replicate 1
[6] = 24 h, 1 µM, compound concentration 1 uM, replicate 2
[7] = 24 h, 10 µM, compound concentration 10 uM, replicate 1
[8] = 24 h, 10 µM, compound concentration 10 uM, replicate 2
[9] = 48 h, 1 µM, compound concentration 1 uM, replicate 1
[10] = 48 h, 1 µM, compound concentration 1 uM, replicate 2
[11] = 48 h, 10 µM, compound concentration 10 uM, replicate 1
[12] = 48 h, 10 µM, compound concentration 10 uM, replicate 2

Cc1c[nH]c2nccc(Oc3c(F)cc(Nc4cc(Cl)nc(N)n4)cc3F)c12 [BAY-549]
Population Apoptotic (%) [1]: 37% | Population Fragmented Nuclei (%) [1]: 15% | Population Healthy Nuclei (%) [1]: 32% | Population Hoechst High Intensity Objects (%) [1]: 12% | Population Membrane Permeable-Phenotype (%) [1]: 0% | Population Mitochondria Different-Phenotype (%) [1]: 71% | Population Mitotic Cells (%) [1]: 62% | Population Normal (%) [1]: 87% | Population Pyknosed Nuclei (%) [1]: 52% | Population Tubulin-Different-Phenotype (%) [1]: 31% | Total Cell Count [1]: 310 | Population Apoptotic (%) [2]: 13% | Population Fragmented Nuclei (%) [2]: 7% | Population Healthy Nuclei (%) [2]: 54% | Population Hoechst High Intensity Objects (%) [2]: 4% | Population Membrane Permeable-Phenotype (%) [2]: 8% | Population Mitochondria Different-Phenotype (%) [2]: 8% | Population Mitotic Cells (%) [2]: 86% | Population Normal (%) [2]: 95% | Population Pyknosed Nuclei (%) [2]: 37% | Population Tubulin-Different-Phenotype (%) [2]: 14% | Total Cell Count [2]: 236 | Population Apoptotic (%) [3]: 45% | Population Fragmented Nuclei (%) [3]: 9% | Population Healthy Nuclei (%) [3]: 45% | Population Hoechst High Intensity Objects (%) [3]: 8% | Population Mitochondria Different-Phenotype (%) [3]: 65% | Population Mitotic Cells (%) [3]: 54% | Population Normal (%) [3]: 91% | Population Pyknosed Nuclei (%) [3]: 44% | Population Tubulin-Different-Phenotype (%) [3]: 5% | Total Cell Count [3]: 370 | Population Apoptotic (%) [4]: 16% | Population Fragmented Nuclei (%) [4]: 5% | Population Healthy Nuclei (%) [4]: 42% | Population Hoechst High Intensity Objects (%) [4]: 3% | Population Membrane Permeable-Phenotype (%) [4]: 0% | Population Mitochondria Different-Phenotype (%) [4]: 11% | Population Mitotic Cells (%) [4]: 83% | Population Normal (%) [4]: 96% | Population Pyknosed Nuclei (%) [4]: 52% | Population Tubulin-Different-Phenotype (%) [4]: 1% | Total Cell Count [4]: 247 | Population Apoptotic (%) [5]: 45% | Population Fragmented Nuclei (%) [5]: 14% | Population Healthy Nuclei (%) [5]: 32% | Population Hoechst High Intensity Objects (%) [5]: 10% | Population Membrane Permeable-Phenotype (%) [5]: 2% | Population Mitochondria Different-Phenotype (%) [5]: 47% | Population Mitotic Cells (%) [5]: 54% | Population Normal (%) [5]: 89% | Population Pyknosed Nuclei (%) [5]: 52% | Population Tubulin-Different-Phenotype (%) [5]: 25% | Total Cell Count [5]: 284 | Population Apoptotic (%) [6]: 18% | Population Fragmented Nuclei (%) [6]: 13% | Population Healthy Nuclei (%) [6]: 66% | Population Hoechst High Intensity Objects (%) [6]: 3% | Population Membrane Permeable-Phenotype (%) [6]: 8% | Population Mitochondria Different-Phenotype (%) [6]: 10% | Population Mitotic Cells (%) [6]: 81% | Population Normal (%) [6]: 96% | Population Pyknosed Nuclei (%) [6]: 19% | Population Tubulin-Different-Phenotype (%) [6]: 7% | Total Cell Count [6]: 255 | Population Apoptotic (%) [7]: 48% | Population Fragmented Nuclei (%) [7]: 11% | Population Healthy Nuclei (%) [7]: 41% | Population Hoechst High Intensity Objects (%) [7]: 9% | Population Mitochondria Different-Phenotype (%) [7]: 51% | Population Mitotic Cells (%) [7]: 51% | Population Normal (%) [7]: 90% | Population Pyknosed Nuclei (%) [7]: 46% | Population Tubulin-Different-Phenotype (%) [7]: 4% | Total Cell Count [7]: 375 | Population Apoptotic (%) [8]: 31% | Population Fragmented Nuclei (%) [8]: 6% | Population Healthy Nuclei (%) [8]: 49% | Population Hoechst High Intensity Objects (%) [8]: 2% | Population Membrane Permeable-Phenotype (%) [8]: 0% | Population Mitochondria Different-Phenotype (%) [8]: 21% | Population Mitotic Cells (%) [8]: 68% | Population Normal (%) [8]: 97% | Population Pyknosed Nuclei (%) [8]: 44% | Population Tubulin-Different-Phenotype (%) [8]: 5% | Total Cell Count [8]: 233 | Population Apoptotic (%) [9]: 48% | Population Fragmented Nuclei (%) [9]: 29% | Population Healthy Nuclei (%) [9]: 34% | Population Hoechst High Intensity Objects (%) [9]: 9% | Population Membrane Permeable-Phenotype (%) [9]: 1% | Population Mitochondria Different-Phenotype (%) [9]: 24% | Population Mitotic Cells (%) [9]: 51% | Population Normal (%) [9]: 90% | Population Pyknosed Nuclei (%) [9]: 36% | Population Tubulin-Different-Phenotype (%) [9]: 24% | Total Cell Count [9]: 307 | Population Apoptotic (%) [10]: 28% | Population Fragmented Nuclei (%) [10]: 25% | Population Healthy Nuclei (%) [10]: 64% | Population Hoechst High Intensity Objects (%) [10]: 2% | Population Membrane Permeable-Phenotype (%) [10]: 8% | Population Mitochondria Different-Phenotype (%) [10]: 4% | Population Mitotic Cells (%) [10]: 71% | Population Normal (%) [10]: 97% | Population Pyknosed Nuclei (%) [10]: 10% | Population Tubulin-Different-Phenotype (%) [10]: 10% | Total Cell Count [10]: 336 | Population Apoptotic (%) [11]: 60% | Population Fragmented Nuclei (%) [11]: 16% | Population Healthy Nuclei (%) [11]: 34% | Population Hoechst High Intensity Objects (%) [11]: 9% | Population Mitochondria Different-Phenotype (%) [11]: 45% | Population Mitotic Cells (%) [11]: 39% | Population Normal (%) [11]: 90% | Population Pyknosed Nuclei (%) [11]: 48% | Population Tubulin-Different-Phenotype (%) [11]: 6% | Total Cell Count [11]: 330 | Population Apoptotic (%) [12]: 56% | Population Fragmented Nuclei (%) [12]: 4% | Population Healthy Nuclei (%) [12]: 47% | Population Hoechst High Intensity Objects (%) [12]: 3% | Population Membrane Permeable-Phenotype (%) [12]: 1% | Population Mitochondria Different-Phenotype (%) [12]: 10% | Population Mitotic Cells (%) [12]: 43% | Population Normal (%) [12]: 96% | Population Pyknosed Nuclei (%) [12]: 47% | Population Tubulin-Different-Phenotype (%) [12]: 8% | Total Cell Count [12]: 219
